Measured values taken from ChEMBL document CHEMBL1949525, “Boranophosphate isoster controls P2Y-receptor subtype selectivity and metabolic stability of dinucleoside polyphosphate analogues” (J Med Chem, 2012).
Active and inactive are the calls of the source. The calls are words filed in the database; no cut-off is given here.

How the values were obtained:
e-NPP1 = assay: (§1) Stability of the compound assessed as human e-NPP1-mediated hydrolysis at pH 8.5 after 20 mins by HPLC analysis; type: ADME; details: human, human e-NPP1 enzyme, pH 8.5; read-out: Drug degradation
Summary of the method: (§2)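 Human NPP1 preparation preincubated 3 min at 37 °C in 1 mM CaCl2, 200 mM NaCl, 10 mM KCl, 100 mM Tris, pH 8.5. Started with 0.2 mM dinucleotide solution (added volume) and stopped after 20 min in ice-cold perchloric acid. Neutralised with KOH, then NMP formation followed by HPLC. Percent substrate hydrolysed is the mean of two experiments run in triplicate.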

P2Y purinoceptor 4 [1] = target: T1, P2Y purinoceptor 4 (Homo sapiens, UniProt P51582); assay: Agonist activity at human P2Y purinoceptor 4 expressed in human 1321N1 cells assessed as increase in intracellular calcium concentration by spectrofluorimetry; type: functional, cell-based; details: 1321-n1
T1 sequence (P51582 whole entry): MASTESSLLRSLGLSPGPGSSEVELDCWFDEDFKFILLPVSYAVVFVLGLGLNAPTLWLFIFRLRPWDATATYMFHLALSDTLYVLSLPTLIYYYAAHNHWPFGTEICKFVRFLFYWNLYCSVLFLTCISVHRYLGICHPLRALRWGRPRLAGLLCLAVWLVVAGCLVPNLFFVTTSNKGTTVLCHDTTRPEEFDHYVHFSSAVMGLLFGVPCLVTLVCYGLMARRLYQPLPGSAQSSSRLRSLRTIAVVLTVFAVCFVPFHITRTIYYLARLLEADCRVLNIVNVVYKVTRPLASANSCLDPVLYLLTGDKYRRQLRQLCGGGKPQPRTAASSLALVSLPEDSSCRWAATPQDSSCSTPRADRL
Summary of the method: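 1321N1 astrocytoma cells (no endogenous P2Y receptors) stably expressing hP2Y4, grown in DMEM with 5% FBS, penicillin/streptomycin and 500 μg/mL G-418. Fura-2-loaded cell suspensions; compounds applied at various concentrations, 37 °C, 10 mM Hepes-buffered saline pH 7.4 with 1 mM CaCl2/MgCl2. Peak [Ca2+]i rise by dual-excitation fluorometry gives EC50; UTP reference agonist; three experiments on separate days.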

P2Y purinoceptor 6 = P2Y purinoceptor 6 (Rattus norvegicus, UniProt Q63371); assay: Agonist activity at rat P2Y purinoceptor 6 expressed in human 1321N1 cells assessed as increase in intracellular calcium concentration by spectrofluorimetry; type: functional, cell-based
P2Y purinoceptor 6, sequence (Q63371 whole entry): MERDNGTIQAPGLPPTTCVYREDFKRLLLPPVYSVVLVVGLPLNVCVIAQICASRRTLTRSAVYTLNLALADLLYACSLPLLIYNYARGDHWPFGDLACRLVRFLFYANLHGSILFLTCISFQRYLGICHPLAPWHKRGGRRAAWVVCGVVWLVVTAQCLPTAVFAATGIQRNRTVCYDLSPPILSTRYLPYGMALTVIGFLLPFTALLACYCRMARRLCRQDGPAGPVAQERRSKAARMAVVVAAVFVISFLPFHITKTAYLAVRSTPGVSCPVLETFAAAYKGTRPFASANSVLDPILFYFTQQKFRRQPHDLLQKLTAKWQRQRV
Summary of the method: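 1321N1 astrocytoma cells lacking endogenous P2Y receptors, stably transfected with turkey P2Y1, human P2Y2, human P2Y4 or rat P2Y6, grown in DMEM with 5% FBS, penicillin/streptomycin and 500 µg/mL G-418. Fura-2-loaded cell suspensions were exposed at 37 °C in 10 mM Hepes-buffered saline, pH 7.4, with 1 mM CaCl2 and 1 mM MgCl2. Peak [Ca2+]i rise by dual-excitation spectrofluorometry across concentrations; EC50 from curve fits; three experiments on separate days per subtype.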

[2] = as §1; type: ADME; details: buffer, pH 8.5, 20 min; summary of the method: as §2
[3] = Chemical stability of the compound at pH mimicking gastric juice acidity; type: physicochemical; details: simulated gi fluid
[4] = Chemical stability of the compound at physiological conditions; type: physicochemical
[5] = target: P2Y purinoceptor 1 (Meleagris gallopavo) (UniProt P49652); assay: (§3) Agonist activity at turkey P2Y purinoceptor 1 expressed in human 1321N1 cells assessed as increase in intracellular calcium concentration by spectrofluorimetry; type: functional, cell-based
P2Y purinoceptor 1 (Meleagris gallopavo), sequence (P49652 whole entry): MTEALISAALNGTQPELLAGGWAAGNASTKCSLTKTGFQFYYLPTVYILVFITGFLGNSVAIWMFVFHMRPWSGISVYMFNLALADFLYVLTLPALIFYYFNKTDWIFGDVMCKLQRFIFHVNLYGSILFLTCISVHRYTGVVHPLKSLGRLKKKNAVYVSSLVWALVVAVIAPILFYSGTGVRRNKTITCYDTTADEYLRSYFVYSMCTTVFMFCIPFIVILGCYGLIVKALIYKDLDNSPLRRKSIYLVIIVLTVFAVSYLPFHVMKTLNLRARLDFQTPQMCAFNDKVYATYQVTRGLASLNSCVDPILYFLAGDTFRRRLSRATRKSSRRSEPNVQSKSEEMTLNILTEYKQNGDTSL

P2Y purinoceptor 2 [6] = target: T2, P2Y purinoceptor 2 (Homo sapiens, UniProt P41231); assay: Agonist activity at human P2Y purinoceptor 2 expressed in human 1321N1 cells assessed as increase in intracellular calcium concentration by spectrofluorimetry; type: functional, cell-based
T2 sequence (P41231 whole entry): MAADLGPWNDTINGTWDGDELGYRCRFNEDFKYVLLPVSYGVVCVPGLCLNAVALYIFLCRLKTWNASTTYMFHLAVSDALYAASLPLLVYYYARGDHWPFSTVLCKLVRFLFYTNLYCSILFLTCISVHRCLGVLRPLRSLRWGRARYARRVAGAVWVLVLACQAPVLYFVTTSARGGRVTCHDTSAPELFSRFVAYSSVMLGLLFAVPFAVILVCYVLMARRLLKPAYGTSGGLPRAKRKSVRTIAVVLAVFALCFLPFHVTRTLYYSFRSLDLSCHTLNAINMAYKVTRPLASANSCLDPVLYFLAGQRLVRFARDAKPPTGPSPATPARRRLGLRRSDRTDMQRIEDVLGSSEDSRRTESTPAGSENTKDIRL

[7] = target: P2Y purinoceptor 1 (Meleagris gallopavo) (UniProt P49652); assay: Antagonist activity at turkey P2Y purinoceptor 1 expressed in human 1321N1 cells assessed as inhibition of 2-Sme-ADP-induced increase in intracellular calcium concentration by spectrofluorimetry; type: functional, cell-based
Summary of the method: (§4)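 Fura-2-loaded 1321N1 transfectants (turkey P2Y1, human P2Y2/P2Y4, rat P2Y6) in Hepes-buffered saline, pH 7.4, at 37 °C. Analogues were tested against equimolar reference agonist: 2-MeS-ADP for P2Y1, UTP for P2Y2/4, UDP for P2Y6. Blockade of the [Ca2+]i rise was followed by dual-excitation spectrofluorometry.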

P2Y purinoceptor 2 [8] = target: T2, P2Y purinoceptor 2; assay: Antagonist activity at human P2Y purinoceptor 2 expressed in human 1321N1 cells assessed as inhibition of UTP-induced increase in intracellular calcium concentration by spectrofluorimetry; type: functional, cell-based; summary of the method: as §4
P2Y purinoceptor 4 [9] = target: T1, P2Y purinoceptor 4; assay: Antagonist activity at human P2Y purinoceptor 4 expressed in human 1321N1 cells assessed as inhibition of UTP-induced increase in intracellular calcium concentration by spectrofluorimetry; type: functional, cell-based; summary of the method: as §4
[10] = target: P2Y purinoceptor 6 (Rattus norvegicus) (UniProt Q63371); assay: Antagonist activity at rat P2Y purinoceptor 6 expressed in human 1321N1 cells assessed as inhibition of UDP-induced increase in intracellular calcium concentration by spectrofluorimetry; type: functional, cell-based; summary of the method: as §4
P2Y purinoceptor 6 (Rattus norvegicus), sequence (Q63371 whole entry): as the sequence (Q63371 whole entry) above

[11] = target: P2Y purinoceptor 1 (Meleagris gallopavo) (UniProt P49652); assay: Agonist activity at turkey P2Y purinoceptor 1 expressed in human 1321N1 cells assessed as increase in intracellular calcium concentration at 100 uM by spectrofluorimetry; type: functional, cell-based
P2Y purinoceptor 1 = P2Y purinoceptor 1 (Meleagris gallopavo, UniProt P49652); assay: as §3; type: functional, cell-based; details: read-out: EC50
P2Y purinoceptor 1, sequence (P49652 whole entry): as the sequence (P49652 whole entry) above

Structure (SMILES)	metabolised at 20 min (e-NPP1) [%]	EC50 (P2Y purinoceptor 4 [1])	Stability [2]	Stability [3]	Stability [4]	Activity [5]	Activity (P2Y purinoceptor 2 [6])	further results
BP(=O)(OP(=O)(O)OC[C@H]1O[C@@H](n2ccc(=O)[nH]c2=O)[C@H](O)[C@@H]1O)OP(=O)(O)OC[C@H]1O[C@@H](n2ccc(=O)[nH]c2=O)[C@H](O)[C@@H]1O.CCCCN(CCCC)CCCC.CCCCN(CCCC)CCCC.CCCCN(CCCC)CCCC	–	–	Stable	Stable	Stable	inactive	inactive	–
BP(=O)(OP(=O)(O)OC[C@H]1O[C@@H](n2cnc3c(N)ncnc32)[C@H](O)[C@@H]1O)OP(=O)(O)OP(=O)(O)OC[C@H]1O[C@@H](n2ccc(=O)[nH]c2=O)[C@H](O)[C@@H]1O.CCCCN(CCCC)CCCC.CCCCN(CCCC)CCCC.CCCCN(CCCC)CCCC.CCCCN(CCCC)CCCC (stereo in doubt; 8A)	1.5	Not Active	–	–	–	–	–	EC50 (P2Y purinoceptor 2 [6]; 1321-n1): Not Active; EC50 (P2Y purinoceptor 6; read-out: EC50): 1.29 µM
BP(=O)(OC[C@H]1O[C@@H](n2ccc(=O)[nH]c2=O)[C@H](O)[C@@H]1O)OP(=O)(O)OP(=O)(O)OC[C@H]1O[C@@H](n2ccc(=O)[nH]c2=O)[C@H](O)[C@@H]1O.CCCCN(CCCC)CCCC.CCCCN(CCCC)CCCC.CCCCN(CCCC)CCCC (stereo in doubt; 11B)	–	–	–	–	–	–	–	Activity [7]: inactive; Activity (P2Y purinoceptor 2 [8]): inactive; Activity (P2Y purinoceptor 4 [9]): inactive; Activity [10]: inactive; Activity [11]: Active
Nc1ncnc2c1ncn2[C@@H]1O[C@H](COP(=O)(O)OP(=O)(O)OP(=O)(O)OP(=O)(O)OC[C@H]2O[C@@H](n3ccc(=O)[nH]c3=O)[C@H](O)[C@@H]2O)[C@@H](O)[C@H]1O	18	–	–	–	–	–	–	–
BP(=O)(OC[C@H]1O[C@@H](n2cnc3c(N)ncnc32)[C@H](O)[C@@H]1O)OP(=O)(O)OP(=O)(O)OP(=O)(O)OC[C@H]1O[C@@H](n2cnc3c(N)ncnc32)[C@H](O)[C@@H]1O.CCCCN(CCCC)CCCC.CCCCN(CCCC)CCCC.CCCCN(CCCC)CCCC.CCCCN(CCCC)CCCC (stereo in doubt; 12A)	–	Not Active	–	–	–	–	–	Drug degradation ([2]; 20 min): 2.5%; EC50 (P2Y purinoceptor 1): 1.48 µM; EC50 (P2Y purinoceptor 2 [6]; read-out: EC50): 25.9 µM; EC50 (P2Y purinoceptor 6; 1321-n1): Not Active
BP(=O)(OP(=O)(O)OP(=O)(O)OC[C@H]1O[C@@H](n2ccc(=O)[nH]c2=O)[C@H](O)[C@@H]1O)OP(=O)(O)OP(=O)(O)OC[C@H]1O[C@@H](n2ccc(=O)[nH]c2=O)[C@H](O)[C@@H]1O.CCCCN(CCCC)CCCC.CCCCN(CCCC)CCCC.CCCCN(CCCC)CCCC.CCCCN(CCCC)CCCC.CCCCN(CCCC)CCCC	–	–	Stable	Stable	Stable	inactive	inactive	–

Second part, led by results:

metabolised at 20 min (e-NPP1) [%]	EC50 (P2Y purinoceptor 4 [1])	Stability [2]	Stability [3]	Stability [4]	Activity [5]	Activity (P2Y purinoceptor 2 [6])	Structure (SMILES)	further results
3	Not Active	–	–	–	–	–	BP(=O)(OP(=O)(O)OC[C@H]1O[C@@H](n2ccc(=O)[nH]c2=O)[C@H](O)[C@@H]1O)OP(=O)(O)OP(=O)(O)OC[C@H]1O[C@@H](n2ccc(=O)[nH]c2=O)[C@H](O)[C@@H]1O.CCCCN(CCCC)CCCC.CCCCN(CCCC)CCCC.CCCCN(CCCC)CCCC.CCCCN(CCCC)CCCC (stereo in doubt; 7A)	EC50 (P2Y purinoceptor 6; read-out: EC50): 1.93 µM
–	–	Unstable	Stable	Stable	Active	inactive	BP(=O)(OP(=O)(O)OP(=O)(O)OC[C@H]1O[C@@H](n2cnc3c(N)ncnc32)[C@H](O)[C@@H]1O)OP(=O)(O)OP(=O)(O)OC[C@H]1O[C@@H](n2cnc3c(N)ncnc32)[C@H](O)[C@@H]1O.CCCCN(CCCC)CCCC.CCCCN(CCCC)CCCC.CCCCN(CCCC)CCCC.CCCCN(CCCC)CCCC.CCCCN(CCCC)CCCC	–
1.6	Not Active	–	–	–	–	–	BP(=O)(OP(=O)(O)OC[C@H]1O[C@@H](n2cnc3c(N)ncnc32)[C@H](O)[C@@H]1O)OP(=O)(O)OP(=O)(O)OC[C@H]1O[C@@H](n2cnc3c(N)ncnc32)[C@H](O)[C@@H]1O.CCCCN(CCCC)CCCC.CCCCN(CCCC)CCCC.CCCCN(CCCC)CCCC.CCCCN(CCCC)CCCC (stereo in doubt; 6A)	EC50 (P2Y purinoceptor 1): 3 µM; EC50 (P2Y purinoceptor 2 [6]; 1321-n1): Not Active
